Measured values as given in ChEMBL document CHEMBL5257157, “Biological evaluation of novel amidino substituted coumarin-benzazole hybrids as promising therapeutic agents” (RSC Med Chem, 2023).

What was measured:
[1] = system: LN-229; test: Antiproliferative activity against human LN-229 cells assessed as inhibition of cell growth incubated for 72 hrs by CellTiter96 Aqueous One Solution cell proliferation assay; type: functional, cell-based; settings: LN-229, 72 h
[2] = system: CAPAN-1; test: Antiproliferative activity against human CAPAN-1 cells assessed as inhibition of cell growth incubated for 72 hrs by CellTiter96 Aqueous One Solution cell proliferation assay; type: functional, cell-based; settings: CAPAN-1, 72 h
[3] = system: HCT-116; test: Antiproliferative activity against human HCT-116 cells assessed as inhibition of cell growth incubated for 72 hrs by CellTiter96 Aqueous One Solution cell proliferation assay; type: functional, cell-based; settings: HCT-116, 72 h
[4] = system: NCI-H460; test: Antiproliferative activity against human NCI-H460 cells assessed as inhibition of cell growth incubated for 72 hrs by CellTiter96 Aqueous One Solution cell proliferation assay; type: functional, cell-based; settings: NCI-H460, 72 h
[5] = Antiproliferative activity against human DND41 cells assessed as inhibition of cell growth incubated for 72 hrs by CellTiter96 Aqueous One Solution cell proliferation assay; type: functional, cell-based; settings: DND41, 72 h
[6] = system: HL-60; test: Antiproliferative activity against human HL-60 cells assessed as inhibition of cell growth incubated for 72 hrs by CellTiter96 Aqueous One Solution cell proliferation assay; type: functional, cell-based; settings: HL-60, 72 h
[7] = system: K562; test: Antiproliferative activity against human K562 cells assessed as inhibition of cell growth incubated for 72 hrs by CellTiter96 Aqueous One Solution cell proliferation assay; type: functional, cell-based; settings: K562, 72 h
[8] = system: Z-138; test: Antiproliferative activity against human Z138 cells assessed as inhibition of cell growth incubated for 72 hrs by CellTiter96 Aqueous One Solution cell proliferation assay; type: functional, cell-based; settings: Z-138, 72 h
[9] = Cytotoxicity against human HEL 299 cells assessed as inhibition of cell growth incubated for 72 hrs by CellTiter96 Aqueous One Solution cell proliferation assay; type: toxicity, cell-based
[10] = system: Huh-7; test: Cytotoxicity against human Huh-7 cells assessed as inhibition of cell growth incubated for 72 hrs by CellTiter96 Aqueous One Solution cell proliferation assay; type: functional
[11] = Cytotoxicity against dog MDCK cells assessed as inhibition of cell growth incubated for 72 hrs by CellTiter96 Aqueous One Solution cell proliferation assay; type: toxicity, cell-based, Canis lupus familiaris
[12] = system: Human coronavirus 229E; test: Antiviral activity against HCoV-229E infected in human HEL 299 cells assessed as inhibition of virus-induced cytopathogenic effect incubated for 3 to 7 days by MTS assay; type: functional, organism-based
[13] = system: Human coronavirus OC43; test: Antiviral activity against HCoV-OC43 infected in human HEL 299 cells assessed as inhibition of virus-induced cytopathogenic effect incubated for 3 to 7 days by MTS assay; type: functional, organism-based; settings: Betacoronavirus 1, HEL 299
[14] = Antiviral activity against HCoV-NL63 infected in human Huh-7 cells assessed as inhibition of virus-induced cytopathogenic effect incubated for 3 to 7 days by MTS assay; type: functional, cell-based; settings: Human coronavirus NL63, Huh-7
[15] = system: Influenza A virus; test: Antiviral activity against influenza virus H1N1 infected in dog MDCK cells assessed as inhibition of virus-induced cytopathogenic effect incubated for 3 to 7 days by MTS assay; type: functional, organism-based
[16] = system: Influenza A virus; test: Antiviral activity against influenza virus H3N2 infected in dog MDCK cells assessed as inhibition of virus-induced cytopathogenic effect incubated for 3 to 7 days by MTS assay; type: functional, organism-based
[17] = system: Influenza B virus; test: Antiviral activity against influenza B virus infected in dog MDCK cells assessed as inhibition of virus-induced cytopathogenic effect incubated for 3 to 7 days by MTS assay; type: functional, organism-based
[18] = system: Respiratory syncytial virus; test: Antiviral activity against RSV infected in human HEL 299 cells assessed as inhibition of virus-induced cytopathogenic effect incubated for 3 to 7 days by MTS assay; type: functional, organism-based
[19] = system: Human alphaherpesvirus 1; test: Antiviral activity against HSV-1 KOS infected in human HEL 299 cells assessed as inhibition of virus-induced cytopathogenic effect incubated for 3 to 7 days by MTS assay; type: functional, organism-based; settings: Human alphaherpesvirus 1, KOS
[20] = system: Yellow fever virus; test: Antiviral activity against Yellow fever virus 17D infected in human Huh-7 cells assessed as inhibition of virus-induced cytopathogenic effect incubated for 3 to 7 days by MTS assay; type: functional, organism-based
[21] = system: Zika virus; test: Antiviral activity against Zika virus Mr776 infected in human Huh-7 cells assessed as inhibition of virus-induced cytopathogenic effect incubated for 3 to 7 days by MTS assay; type: functional, organism-based; settings: Mr776, Huh-7
[22] = system: Sindbis virus; test: Antiviral activity against Sindbis virus infected in human Huh-7 cells assessed as inhibition of virus-induced cytopathogenic effect incubated for 3 to 7 days by MTS assay; type: functional, organism-based
[23] = Antioxidant activity assessed as ABTS radical scavenging activity incubated for 5 mins by absorbance based microplate reader analysis; type: functional
In short: (§1)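 Pure compounds tested in three colorimetric antioxidant assays, each run alongside the reference BHT. […] ABTS: direct reaction with ABTS•+ radical cation, reported as IC50. DPPH: scavenging of the stable DPPH radical by proton or electron donation, reported as IC50. FRAP: reducing power, expressed as mmolFe2+/mmolC.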

[24] = Antioxidant activity assessed as reduction of Fe3+ complex to Fe2+ analogue by measuring mmolFe2+/mmolc by FRAP assay; type: functional; in short: as §1
[25] = Drug localization in nucleolus of human HEp-2 cells at 10 uM incubated for 3 hrs by confocal microscopy analysis; type: ADME, subcellular; settings: hep-2, 3 h
In short: (§2)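 Compound autofluorescence was imaged by fluorescence microscopy in Hep-2 cells (ATCC CCL-23). Cells were given 10 μM and incubated for 3 hours to allow cellular uptake before imaging. Localization to subcellular compartments was judged from the fluorescence pattern.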

[26] = Drug localization in nuclear membrane of human HEp-2 cells at 10 uM incubated for 3 hrs by confocal microscopy analysis; type: ADME, cell membranes; settings: hep-2, 3 h; in short: as §2
[27] = Drug localization in cytoplasm of human HEp-2 cells at 10 uM incubated for 3 hrs by confocal microscopy analysis; type: ADME, subcellular; settings: hep-2, 3 h; in short: as §2
[28] = Cytotoxicity against human PBMC cells assessed as reduction in cell viability at 0.006 to 4 uM measured after 72 hrs by CellTiter96 Aqueous One Solution cell proliferation assay; type: toxicity, cell-based; settings: dose 0.006-4 µM
[29] = Cytotoxicity against human PBMC cells assessed as reduction in cell viability measured after 72 hrs by CellTiter96 Aqueous One Solution cell proliferation assay; type: toxicity, cell-based
In short: (§3)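 Normal peripheral blood mononuclear cells from healthy donors were exposed to compound for 72 hours, at concentrations up to a highest dose of 100 μM. Viability is given as a percentage of untreated PBMC control.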

[30] = Antioxidant activity assessed as DPPH radical scavenging activity incubated for 5 mins by absorbance based microplate reader analysis; type: functional; in short: as §1
[31] = Cytotoxicity against human PBMC cells assessed as reduction in cell viability at 20 uM measured after 72 hrs by CellTiter96 Aqueous One Solution cell proliferation assay; type: toxicity, cell-based; in short: as §3

Compound	IC50 [1] [nM]	IC50 [2] [nM]	IC50 [4] [nM]	IC50 [5] [nM]	IC50 [6] [nM]	IC50 [7] [nM]	IC50 [8] [nM]	CC50 at 72 h [9] [nM]	CC50 [10] [nM]	CC50 at 72 h [11] [nM]	EC50 [12] [nM]	EC50 [13] [nM]	EC50 [14] [nM]	EC50 [15] [nM]	EC50 [16] [nM]	EC50 [17] [nM]	EC50 [18] [nM]	EC50 [19] [nM]	EC50 [20] [nM]	EC50 [21] [nM]	further results
COC(=O)Nc1nc2cc(C(=O)c3cccs3)ccc2[nH]1 [NOCODAZOLE]	100	130	250	470	100	70	310	–	–	–	–	–	–	–	–	–	–	–	–	–	IC50 [3]: 130 nM
CCN(CC)c1ccc2cc(-c3nc4ccc(C5=NCCCN5)cc4s3)c(=O)oc2c1.Cl	1800	2000	> 100000	1300	> 100000	> 100000	1500	> 100000	1800	4200	33000	28900	> 100000	> 100000	> 100000	> 100000	43400	25500	> 100000	> 100000	EC50 [22]: > 100000 nM; IC50 [23]: 980000 nM; Activity [24]: 3.29 mmol/mmol; Drug uptake [25]: Active; Drug uptake [26]: Active; Drug uptake [27]: Active; Activity [28]: > 80%; IC50 at 72 h [29]: 1700 nM
CCN(CC)c1ccc2cc(-c3nc4cc(C5=NCCN5)ccc4[nH]3)c(=O)oc2c1.Cl	1400	1700	1800	300	2100	1900	1500	5100	< 800	< 800	> 100000	> 100000	> 100000	> 100000	> 100000	> 100000	> 100000	> 100000	> 100000	> 100000	EC50 [22]: > 100000 nM; IC50 [23]: 170000 nM; IC50 [30]: 140000 nM; Activity [24]: 28.4 mmol/mmol; Drug uptake [25]: Active; Drug uptake [26]: Active; Activity [31]: 60%; Activity [28]: > 80%; IC50 at 72 h [29]: 1600 nM
